Results from ChEMBL document CHEMBL1132961 (J Med Chem, 2000).

Legend:
[1] = Tested for maximum plasma concentration in rats; type: ADME, organism-based; details: rat
Summary of the method: (§1)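 Rats given 10 mg/kg orally in NaOH solution buffered to pH 7.4. Plasma Cmax, T1/2 and AUC determined.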

[2] = Half-life period in rat; type: ADME, organism-based; details: in vivo; summary of the method: as §1
[3] = Concentration which elicits cytotoxicity in 50% of uninfected human lymphocyte derived CEM cells; type: cell-based, CCRF-CEM; details: uninfected CCRF-CEM cells, read-out: TC50 (the source's name)
Summary of the method: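 Cytotoxicity measured in uninfected human lymphocyte-derived CEM cells by XTT protocol.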

[4] = system: Human immunodeficiency virus 1; experiment: Effective concentration at which 50% of the HIV-IIIB-infected human lymphocyte-derived CEM cells protected from HIV-1 infection; details: Human immunodeficiency virus 1, CCRF-CEM
[5] = AUC value in rat; type: ADME; details: plasma; summary of the method: as §1
[6] = Tested for maximum plasma concentration in mice; type: ADME, organism-based; details: mouse
Summary of the method: (§2)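 Mice dosed orally by gavage at 25 mg/kg. Vehicle was usually 20% 0.1 N NaOH/80% 0.5% methylcellulose, and in two cases 20% 0.1 N NaOH/80% PEG 400. Plasma Cmax and AUC measured; AUC not determined where Cmax was too low.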

[7] = biological target: T1, Human immunodeficiency virus type 1 protease (Human immunodeficiency virus 1, UniProt Q72874); experiment: Tested for binding affinity against HIV protease
[8] = AUC value in mice; type: ADME, organism-based; details: mouse, plasma; summary of the method: as §2
[9] = biological target: T1, Human immunodeficiency virus type 1 protease; experiment: Tested for binding affinity against protease
[10] = biological target: T1, Human immunodeficiency virus type 1 protease; experiment: Activity of potent nonpeptidic inhibitor against protease
Summary of the method: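 Incubated with 40 µM His-Lys-Ala-Arg-Val-Leu-(p-NO₂-Phe)-Glu-Ala-Nle-Ser-NH₂ in 1.0% DMSO, pH 6.2 MES buffer (DTT, NaCl, EDTA, PEG 8000) for 60 min at 37 °C, then TFA quench. Substrate and product separated by reverse-phase HPLC, read at 220 nm. % control = conversion with inhibitor / conversion without × 100; IC50 derived.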

[11] = Tested for cytotoxic activity against HIV-1 144-44 in PBMC cells; type: cell-based; details: human, pooled result: one value given for 5 cell lines, strains, targets or settings, read-out: TC50 (the source's name)
[12] = Effective concentration required for antiviral activity against HIV-1 1026-60 in PBMC cells; type: functional, cell-based; details: Homo sapiens
Summary of the method: (§3)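 PBMC cells infected with HIV-1 clinical isolates, using an XTT cytopathic assay similar to the CEM assay. EC50 read as protection from viral cytopathic effect.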

[13] = Effective concentration required for antiviral activity against HIV-1 RoJo in PBMC cells; type: functional, cell-based; details: Homo sapiens; summary of the method: as §3
[14] = Effective concentration required for antiviral activity against HIV-1 WeJo in PBMC cells; type: functional, cell-based; details: Homo sapiens; summary of the method: as §3
[15] = Effective concentration required for antiviral activity against HIV-1 144-44 in PBMC cells; type: functional, cell-based; details: Homo sapiens; summary of the method: as §3
[16] = Effective concentration required for antiviral activity against HIV-1 SLKA in PBMC cells; type: functional, cell-based; details: Homo sapiens; summary of the method: as §3
[17] = Tested for cytotoxic activity against HIV-1 1026-60 in PBMC cells; type: cell-based; details: human, read-out: TC50 (the source's name)
[18] = Effective concentration required for antiviral activity against HIV-1 TEKI in PBMC cells; type: functional, cell-based; details: Homo sapiens; summary of the method: as §3
CYP3A4 [19] = biological target: T2, CYP3A4 (Homo sapiens, UniProt P08684); experiment: Residual activity of cytochrome P4503A4 at 100 uM
T2 sequence (P08684 whole entry): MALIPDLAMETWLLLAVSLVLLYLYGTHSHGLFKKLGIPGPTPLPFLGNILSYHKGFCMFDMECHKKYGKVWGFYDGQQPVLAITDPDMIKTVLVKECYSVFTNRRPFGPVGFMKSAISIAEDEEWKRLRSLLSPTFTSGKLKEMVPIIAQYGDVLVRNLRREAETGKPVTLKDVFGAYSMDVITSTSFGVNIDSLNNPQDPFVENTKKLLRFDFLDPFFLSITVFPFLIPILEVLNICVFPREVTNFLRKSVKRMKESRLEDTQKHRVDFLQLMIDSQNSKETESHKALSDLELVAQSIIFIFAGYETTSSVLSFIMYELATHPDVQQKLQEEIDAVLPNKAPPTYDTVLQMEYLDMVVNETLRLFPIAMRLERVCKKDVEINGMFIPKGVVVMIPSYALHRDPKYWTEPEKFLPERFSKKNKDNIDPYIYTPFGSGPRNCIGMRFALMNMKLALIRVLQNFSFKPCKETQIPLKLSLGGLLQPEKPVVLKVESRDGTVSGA

CYP2C9 [20] = biological target: T3, CYP2C9 (Homo sapiens, UniProt P11712); experiment: Residual activity of cytochrome P450 2C9 at 1 uM
T3 sequence (P11712 whole entry): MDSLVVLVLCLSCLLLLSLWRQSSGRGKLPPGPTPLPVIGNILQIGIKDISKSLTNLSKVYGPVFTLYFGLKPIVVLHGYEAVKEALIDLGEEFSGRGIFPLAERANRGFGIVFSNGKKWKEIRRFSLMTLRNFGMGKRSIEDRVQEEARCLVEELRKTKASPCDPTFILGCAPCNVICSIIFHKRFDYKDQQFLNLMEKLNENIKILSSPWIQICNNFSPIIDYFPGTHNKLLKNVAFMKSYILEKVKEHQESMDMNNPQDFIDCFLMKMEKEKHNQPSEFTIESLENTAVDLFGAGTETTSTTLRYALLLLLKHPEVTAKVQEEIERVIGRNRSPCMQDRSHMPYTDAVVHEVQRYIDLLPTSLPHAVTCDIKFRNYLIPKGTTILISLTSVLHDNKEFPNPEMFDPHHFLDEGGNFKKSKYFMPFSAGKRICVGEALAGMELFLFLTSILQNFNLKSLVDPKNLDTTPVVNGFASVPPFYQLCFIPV

CYP3A4 [21] = biological target: T2, CYP3A4; experiment: Residual activity of cytochrome P4503A4 at 1 uM
CYP3A4 [22] = biological target: T2, CYP3A4; experiment: Residual activity of cytochrome P4503A4 at 10 uM
CYP2C9 [23] = biological target: T3, CYP2C9; experiment: Residual activity of cytochrome P450 at 10 uM

Compound	EC50 [4]	Cmax [6]	Ki [7]	IC50 [10]	CC50 [3]	also measured
Cc1cc(SC2=C(O)O[C@](CCc3ccc(O)cc3)(C(C)C)CC2=O)c(C(C)(C)C)cc1OS(C)(=O)=O	530 nM	6.54 µM	0.03 nM		80 µM	Cmax [1]: 6.54 µM; half-life [2]: 56.4 min; AUC [5]: 5390 ng·h/mL; AUC [8]: 5400 ng·h/mL
Cc1cc(SC2=C(O)OC(CCc3ccccc3)(C(C)C)CC2=O)c(C(C)(C)C)cc1NS(=O)(=O)c1ccccn1 (configuration not stated)	700 nM	1.14 µM		3 nM	67 µM	
Cc1cc(SC2=C(O)OC(CCc3ccc(O)cc3)(C(C)C)CC2=O)c(C(C)(C)C)cc1OS(=O)(=O)c1cccs1 (configuration not stated)	2400 nM			21.8 nM	72 µM	CC50 [11]: > 100 µM; EC50 [12]: 1420 nM; EC50 [13]: 700 nM; EC50 [14]: 390 nM; EC50 [15]: 540 nM; EC50 [16]: 500 nM; CC50 [17]: > 100 µM; EC50 [18]: 780 nM
Cc1cc(SC2=C(O)O[C@](CCc3ccccc3)(C(C)C)CC2=O)c(C(C)(C)C)cc1NS(=O)(=O)c1ccc(C(F)(F)F)cn1	450 nM	9.2 µM	0.31 nM		65 µM	Cmax [1]: 3.5 µM; half-life [2]: 138 min; AUC [5]: 6700 ng·h/mL; AUC [8]: 22000 ng·h/mL
Cc1cc(SC2=C(O)OC(CCc3ccc(O)cc3)(C(C)C)CC2=O)c(C(C)(C)C)cc1OS(=O)(=O)c1ccc(C#N)cc1 (configuration not stated)	600 nM			4.5 nM	67 µM	residual activity at 100 µM (CYP3A4 [19]): 6.86%; residual activity at 1 µM (CYP2C9 [20]): 83.5%; residual activity at 1 µM (CYP3A4 [21]): 79%; residual activity at 10 µM (CYP3A4 [22]): 34.6%; residual activity at 10 µM (CYP2C9 [23]): 18.1%
Cc1cc(SC2=C(O)OC(CCc3ccc(O)cc3)(C(C)C)CC2=O)c(C(C)(C)C)cc1NS(=O)(=O)c1ccccc1 (configuration not stated)	1400 nM		0.53 nM	1.8 nM	74 µM	

Continued, in another order:

EC50 [4]	Cmax [6]	Ki [7]	IC50 [10]	Compound	CC50 [3]	also measured
700 nM				Cc1cc(SC2=C(O)OC(CCc3ccccc3)(C(C)C)CC2=O)c(C(C)(C)C)cc1NS(=O)(=O)c1ccc(C(F)(F)F)cc1 (configuration not stated)	24 µM	Ki [9]: 27 nM
1600 nM		0.41 nM	2.2 nM	Cc1cc(SC2=C(O)OC(CCc3ccc(O)cc3)(C(C)C)CC2=O)c(C(C)(C)C)cc1NS(=O)(=O)c1ccc(C#N)cc1 (configuration not stated)	85 µM	
1800 nM		0.39 nM		Cc1cc(SC2=C(O)O[C@](CCc3ccc(O)cc3)(C(C)C)CC2=O)c(C(C)(C)C)cc1NS(=O)(=O)c1ccc(C(F)(F)F)cn1	66 µM	
1600 nM	0.63 µM		3.5 nM	Cc1cc(SC2=C(O)OC(CCc3ccc(O)cc3)(C(C)C)CC2=O)c(C(C)(C)C)cc1OS(=O)(=O)c1cccnc1 (configuration not stated)	76 µM	
